Measured values from ChEMBL document CHEMBL1131409, “Human telomerase inhibition by regioisomeric disubstituted amidoanthracene-9,10-diones” (J Med Chem, 1998).
pIC50: −log10 of the molar value.

What was measured:
[1] = target: Telomerase reverse transcriptase (Homo sapiens, UniProt O14746); experiment: Inhibitory activity of telomerase was measured using the TRAP assay.
How it was run: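 Cell-free modified TRAP with extracts from exponentially growing A2780 ovarian carcinoma cells. 0.04 μg protein was incubated with TS primer, dNTPs (50 μM each) and [α-32P]dCTP in TRAP buffer (pH 8.3, 68 mM KCl) ± agent, up to 50 μM final, for 20 min at 25 °C. Then 80 °C for 5 min, CX primer plus Taq, 31 PCR cycles. Products read by gel phosphorimaging/autoradiography or filter scintillation counting. IC50 taken as 50% inhibition relative to controls.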

[2] = tested on: CH1; experiment: In vitro cytotoxicity against CH1 ovarian cells using the sulforhodamine B(SRB) assay.; assay type: functional, cell-based; settings: Homo sapiens
How it was run: (§1)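 SRB growth assay. 3000–6000 cells were seeded and attached overnight. Agents were dissolved at 500 μM in water and added in quadruplicate at final 0.05, 0.25, 1, 5 and 25 μM. After 96 h, cells were fixed with cold 10% TCA and stained with 0.4% SRB. A540 was expressed as percent of untreated control and the 50% growth-inhibitory concentration was derived.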

[3] = tested on: SK-OV-3; experiment: In vitro cytotoxicity against SKOV-3 ovarian cells using the sulforhodamine B(SRB) assay.; assay type: functional, cell-based; settings: Homo sapiens; how it was run: as §1
[4] = tested on: A2780; experiment: In vitro cytotoxicity against A2780 ovarian cells using the sulforhodamine B(SRB) assay.; assay type: functional, cell-based; settings: Homo sapiens; how it was run: as §1

Chain of Telomerase reverse transcriptase (O14746 whole entry): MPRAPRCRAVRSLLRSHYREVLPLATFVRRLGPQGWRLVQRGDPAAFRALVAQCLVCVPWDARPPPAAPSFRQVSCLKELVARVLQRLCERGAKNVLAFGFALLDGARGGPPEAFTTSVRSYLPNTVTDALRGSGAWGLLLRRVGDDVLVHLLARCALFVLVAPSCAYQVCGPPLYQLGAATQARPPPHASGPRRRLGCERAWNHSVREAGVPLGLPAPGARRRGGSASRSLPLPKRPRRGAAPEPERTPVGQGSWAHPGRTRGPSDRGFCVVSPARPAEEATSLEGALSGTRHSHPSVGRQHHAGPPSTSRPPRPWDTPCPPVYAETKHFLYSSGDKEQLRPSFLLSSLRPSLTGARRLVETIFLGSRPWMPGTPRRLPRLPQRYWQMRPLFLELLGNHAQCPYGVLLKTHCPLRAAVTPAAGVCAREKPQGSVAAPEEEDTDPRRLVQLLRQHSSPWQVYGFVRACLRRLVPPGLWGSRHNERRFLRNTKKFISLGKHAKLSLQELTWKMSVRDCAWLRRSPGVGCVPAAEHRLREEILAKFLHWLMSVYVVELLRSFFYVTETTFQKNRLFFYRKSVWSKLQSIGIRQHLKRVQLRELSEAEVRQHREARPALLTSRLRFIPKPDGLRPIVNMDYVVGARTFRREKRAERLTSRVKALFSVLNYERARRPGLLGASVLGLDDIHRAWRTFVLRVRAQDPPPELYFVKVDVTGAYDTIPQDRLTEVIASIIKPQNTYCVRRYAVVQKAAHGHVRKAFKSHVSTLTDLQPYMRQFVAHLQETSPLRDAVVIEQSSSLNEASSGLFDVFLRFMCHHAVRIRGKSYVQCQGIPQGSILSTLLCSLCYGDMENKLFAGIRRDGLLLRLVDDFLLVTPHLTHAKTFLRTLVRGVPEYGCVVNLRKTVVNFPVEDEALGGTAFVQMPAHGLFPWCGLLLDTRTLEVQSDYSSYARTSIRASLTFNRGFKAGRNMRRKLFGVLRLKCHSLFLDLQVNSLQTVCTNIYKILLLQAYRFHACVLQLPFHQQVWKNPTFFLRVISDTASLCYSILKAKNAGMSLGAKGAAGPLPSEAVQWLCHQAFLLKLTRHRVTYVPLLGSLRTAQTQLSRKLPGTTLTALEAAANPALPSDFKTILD

Row | pIC50 [1] | Structure (SMILES) | pIC50 [2] | pIC50 [3] | pIC50 [4]
1 | 5.15 | C[N+](C)(C)CCC(=O)Nc1ccc(NC(=O)CC[N+](C)(C)C)c2c1C(=O)c1ccccc1C2=O |  |  | 
2 |  | CCN(CC)CCC(=O)Nc1ccc(NC(=O)CCN(CC)CC)c2c1C(=O)c1ccccc1C2=O | 6.59 | 5.85 | 6.70
3 | 4.88 | C[N+]1(CCC(=O)Nc2cccc3c2C(=O)c2cccc(NC(=O)CC[N+]4(C)CCOCC4)c2C3=O)CCOCC1 | 5.74 | 5.54 | 5.72
4 | 5.30 | C[N+]1(CCC(=O)Nc2ccc(NC(=O)CC[N+]3(C)CCCC3)c3c2C(=O)c2ccccc2C3=O)CCCC1 | 5.35 | 4.43 | 5.82
5 |  | O=C(CCN1CCCC1)Nc1cccc2c1C(=O)c1cccc(NC(=O)CCN3CCCC3)c1C2=O | 6.44 | 6.28 | 6.49
6 |  | C[N+]1(CCC(=O)Nc2ccc3c(c2)C(=O)c2ccc(NC(=O)CC[N+]4(C)CCCC4)cc2C3=O)CCCC1 | 5.87 | 5.70 | 6.25
7 | < 4.30 | O=C(CCN1CCOCC1)Nc1cccc2c1C(=O)c1c(NC(=O)CCN3CCOCC3)cccc1C2=O | 4.67 | < 4.60 | < 4.60
8 | 5.09 | C[N+]1(CCC(=O)Nc2cccc3c2C(=O)c2c(NC(=O)CC[N+]4(C)CCCC4)cccc2C3=O)CCCC1 | 5.77 | 5.30 | 6.22
9 | 5.51 | CC[N+](C)(CC)CCC(=O)Nc1ccc(NC(=O)CC[N+](C)(CC)CC)c2c1C(=O)c1ccccc1C2=O | 5.20 | < 4.60 | 5.37
10 | 5.07 | C[N+]1(CCC(=O)Nc2cccc3c2C(=O)c2cccc(NC(=O)CC[N+]4(C)CCCCC4)c2C3=O)CCCCC1 | 5.68 | 5.08 | 5.70
11 | 5.43 | O=C(CCN1CCCCC1)Nc1cccc2c1C(=O)c1c(NC(=O)CCN3CCCCC3)cccc1C2=O | 5.71 | 5.63 | 6.27
12 | < 4.30 | O=C(CCN1CCOCC1)Nc1cccc2c1C(=O)c1cccc(NC(=O)CCN3CCOCC3)c1C2=O | < 4.60 | < 4.60 | < 4.60
13 | 5.00 | C[N+]1(CCC(=O)Nc2cccc3c2C(=O)c2c(NC(=O)CC[N+]4(C)CCOCC4)cccc2C3=O)CCOCC1 | 6.24 | 5.59 | 6.29
14 | 5.57 | CCN(CC)CCC(=O)Nc1cccc2c1C(=O)c1cccc(NC(=O)CCN(CC)CC)c1C2=O | 6.49 | 6.21 | 6.49
15 | 4.84 | C[N+](C)(C)CCC(=O)Nc1ccc2c(c1)C(=O)c1cc(NC(=O)CC[N+](C)(C)C)ccc1C2=O | 5.89 | 5.40 | 6.36
16 | 5.70 | O=C(CCN1CCCC1)Nc1ccc2c(c1)C(=O)c1cc(NC(=O)CCN3CCCC3)ccc1C2=O | 5.74 | 5.64 | 5.92
17 | 5.64 | O=C(CCN1CCCCC1)Nc1cccc2c1C(=O)c1cccc(NC(=O)CCN3CCCCC3)c1C2=O | 6.38 | 6.09 | 6.36
18 | 5.19 | CN(C)CCC(=O)Nc1cccc2c1C(=O)c1c(NC(=O)CCN(C)C)cccc1C2=O | 5.87 | 5.78 | 6.48
19 | 4.78 | C[N+]1(CCC(=O)Nc2ccc3c(c2)C(=O)c2cc(NC(=O)CC[N+]4(C)CCOCC4)ccc2C3=O)CCOCC1 | 5.96 | 5.53 | 6.28
20 | 5.12 | CC[N+](C)(CC)CCC(=O)Nc1cccc2c1C(=O)c1c(NC(=O)CC[N+](C)(CC)CC)cccc1C2=O | 5.78 | 5.34 | 6.26
21 | 4.88 | C[N+](C)(C)CCC(=O)Nc1cccc2c1C(=O)c1cccc(NC(=O)CC[N+](C)(C)C)c1C2=O | 5.76 | 5.24 | 5.77

Row | pIC50 [1] | Structure (SMILES) | pIC50 [2] | pIC50 [3] | pIC50 [4]
22 | 5.38 | CCN(CC)CCC(=O)Nc1cccc2c1C(=O)c1c(NC(=O)CCN(CC)CC)cccc1C2=O | 5.28 | 5.28 | 6.19
23 |  | CC[N+](C)(CC)CCC(=O)Nc1ccc2c(c1)C(=O)c1ccc(NC(=O)CC[N+](C)(CC)CC)cc1C2=O | 5.72 | 5.19 | 5.68
24 | 4.80 | C[N+]1(CCC(=O)Nc2ccc3c(c2)C(=O)c2cc(NC(=O)CC[N+]4(C)CCCC4)ccc2C3=O)CCCC1 | 5.80 | 5.33 | 6.32
25 | 5.11 | C[N+]1(CCC(=O)Nc2ccc3c(c2)C(=O)c2cc(NC(=O)CC[N+]4(C)CCCCC4)ccc2C3=O)CCCCC1 | 5.98 | 5.66 | 6.74
26 |  | O=C(CCN1CCOCC1)Nc1ccc2c(c1)C(=O)c1ccc(NC(=O)CCN3CCOCC3)cc1C2=O | 4.85 | < 4.60 | < 4.60
27 | 5.11 | C[N+]1(CCC(=O)Nc2cccc3c2C(=O)c2c(NC(=O)CC[N+]4(C)CCCCC4)cccc2C3=O)CCCCC1 | 5.95 | 5.34 | 6.28
28 | 5.74 | O=C(CCN1CCCC1)Nc1ccc2c(c1)C(=O)c1ccc(NC(=O)CCN3CCCC3)cc1C2=O | 4.31 | 4.42 | 4.41
29 | 5.06 | C[N+]1(CCC(=O)Nc2cccc3c2C(=O)c2cccc(NC(=O)CC[N+]4(C)CCCC4)c2C3=O)CCCC1 | 5.65 | 5.00 | 5.66
30 | 4.77 | CC[N+](C)(CC)CCC(=O)Nc1cccc2c1C(=O)c1cccc(NC(=O)CC[N+](C)(CC)CC)c1C2=O | 5.69 | 5.00 | 5.72
31 |  | O=C(CCN1CCCC1)Nc1ccc(NC(=O)CCN2CCCC2)c2c1C(=O)c1ccccc1C2=O | 7.72 | 6.41 | 8.60
32 | 5.46 | CCN(CC)CCC(=O)Nc1ccc2c(c1)C(=O)c1ccc(NC(=O)CCN(CC)CC)cc1C2=O | 5.50 | 5.50 | 5.63
33 | 5.89 | CN(C)CCC(=O)Nc1cccc2c1C(=O)c1cccc(NC(=O)CCN(C)C)c1C2=O | 6.43 | 6.21 | 6.46
34 | 5.36 | C[N+](C)(C)CCC(=O)Nc1cccc2c1C(=O)c1c(NC(=O)CC[N+](C)(C)C)cccc1C2=O | 5.85 | 5.66 | 6.28
35 | < 4.70 | CC[N+](C)(CC)CCC(=O)Nc1ccc2c(c1)C(=O)c1cc(NC(=O)CC[N+](C)(CC)CC)ccc1C2=O | 5.95 | 5.70 | 6.48
36 |  | O=C(CCN1CCCC1)Nc1cccc2c1C(=O)c1c(NC(=O)CCN3CCCC3)cccc1C2=O | 5.89 | 5.92 | 6.53
37 | 5.39 | CN(C)CCC(=O)Nc1ccc2c(c1)C(=O)c1ccc(NC(=O)CCN(C)C)cc1C2=O |  |  | 
38 | 5.51 | O=C(CCN1CCCCC1)Nc1ccc2c(c1)C(=O)c1cc(NC(=O)CCN3CCCCC3)ccc1C2=O | 5.50 | 5.43 | 6.32
39 | 5.33 | CN(C)CCC(=O)Nc1ccc2c(c1)C(=O)c1cc(NC(=O)CCN(C)C)ccc1C2=O | 5.36 | 5.38 | 5.68
40 | 5.37 | CCN(CC)CCC(=O)Nc1ccc2c(c1)C(=O)c1cc(NC(=O)CCN(CC)CC)ccc1C2=O | 5.34 | 5.14 | 5.68
41 | < 4.30 | O=C(CCN1CCOCC1)Nc1ccc2c(c1)C(=O)c1cc(NC(=O)CCN3CCOCC3)ccc1C2=O | 5.12 | < 4.00 | 5.28
